Reference: ChEMBL document CHEMBL1157378, “Role for cell density in antifungal drug resistance in Candida albicans biofilms” (2007)

How the values were obtained:
Format in all cases: functional
[1] = system: Candida albicans; assay: Antimicrobial activity against Chk1 deficient Candida albicans CHK21 at planktonic cell density of 10^8 cells/ml after 48 hrs by XTT assay; conditions: CHK21, 48 h
Procedure, shortened: (§1)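 YNB-grown yeast (50 mM glucose, room temperature, shaken, to ~2 x 10^8 cells/ml) washed into MOPS-buffered RPMI 1640 with L-glutamine and set to the stated density. Exposed to twofold serial drug dilutions (1,024 to 0.0313 µg/ml) at 37°C, 48 h (caspofungin 24 h), with drug-free controls. Read-out: XTT (0.5 g/liter) plus 1 µM menadione, formazan at 490 nm.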

[2] = system: Candida albicans; assay: Antimicrobial activity against Chk1 deficient Candida albicans CHK21 dissociated biofilms at cell density of 10^3 cells/ml after 48 hrs by XTT assay; conditions: CHK21, 48 h
Procedure, shortened: (§2)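 Polystyrene-well biofilms (48 h, 37°C) washed, then broken up in 100 µl RPMI by scraping and aspiration. Cells used undiluted (about 2 x 10^8 cells/ml equivalent) or adjusted by A600 against a hemacytometer-calibrated yeast standard curve. Drug exposure at 37°C for 48 h (caspofungin 24 h), then XTT/menadione read at 490 nm.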

[3] = system: Candida albicans; assay: Antimicrobial activity against Chk1 deficient Candida albicans CHK21 dissociated biofilms at cell density of 10^8 cells/ml after 48 hrs by XTT assay; conditions: CHK21, 48 h; procedure, shortened: as §2
[4] = system: Candida albicans; assay: Antimicrobial activity against Chk1 deficient Candida albicans CHK21 intact biofilms after 48 hrs by XTT assay; conditions: CHK21, 48 h
Procedure, shortened: (§3)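 Biofilm seeded at 1 x 10^6 cells/ml in RPMI in polystyrene microtiter wells and grown 48 h at 37°C in a moist chamber. Washed once and drug added to the same well (twofold dilutions, 1,024 to 0.0313 µg/ml) for 48 h at 37°C (caspofungin 24 h). Read-out: XTT/menadione reduction at 490 nm.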

[5] = system: Candida albicans; assay: Antimicrobial activity against Candida albicans GDH2346 intact biofilms after 48 hrs by XTT assay; conditions: GDH2346, 48 h; procedure, shortened: as §3
[6] = system: Candida albicans; assay: Antimicrobial activity against Candida albicans FH1 at planktonic cell density of 10^3 cells/ml after 48 hrs by XTT assay; conditions: FH1, 48 h; procedure, shortened: as §1
[7] = system: Candida albicans; assay: Antimicrobial activity against Candida albicans FH1 at planktonic cell density of 10^8 cells/ml after 48 hrs by XTT assay; conditions: FH1, 48 h; procedure, shortened: as §1
[8] = system: Candida albicans; assay: Antimicrobial activity against Candida albicans FH1 dissociated biofilms at cell density of 10^3 cells/ml after 48 hrs by XTT assay; conditions: FH1, 48 h; procedure, shortened: as §2
[9] = system: Candida albicans; assay: Antimicrobial activity against Candida albicans FH1 dissociated biofilms at cell density of 10^8 cells/ml after 48 hrs by XTT assay; conditions: FH1, 48 h; procedure, shortened: as §2
[10] = system: Candida albicans; assay: Antimicrobial activity against Candida albicans FH1 intact biofilms after 48 hrs by XTT assay; conditions: FH1, 48 h; procedure, shortened: as §3
[11] = system: Candida albicans; assay: Antimicrobial activity against fluconazole-resistant Candida albicans FH5 at planktonic cell density of 10^3 cells/ml after 48 hrs by XTT assay; conditions: FH5, 48 h; procedure, shortened: as §1
[12] = system: Candida albicans; assay: Antimicrobial activity against fluconazole-resistant Candida albicans FH5 at planktonic cell density of 10^8 cells/ml after 48 hrs by XTT assay; conditions: FH5, 48 h; procedure, shortened: as §1
[13] = system: Candida albicans; assay: Antimicrobial activity against fluconazole-resistant Candida albicans FH5 dissociated biofilms at cell density of 10^3 cells/ml after 48 hrs by XTT assay; conditions: FH5, 48 h; procedure, shortened: as §2
[14] = system: Candida albicans; assay: Antimicrobial activity against fluconazole-resistant Candida albicans FH5 dissociated biofilms at cell density of 10^8 cells/ml after 48 hrs by XTT assay; conditions: FH5, 48 h; procedure, shortened: as §2
[15] = system: Candida albicans; assay: Antimicrobial activity against fluconazole-resistant Candida albicans FH5 intact biofilms after 48 hrs by XTT assay; conditions: FH5, 48 h; procedure, shortened: as §3
[16] = system: Candida albicans; assay: Antimicrobial activity against Cdr1, Cdr2 and Mdr1 deficient Candida albicans DSY1050 at planktonic cell density of 10^3 cells/ml after 48 hrs by XTT assay; conditions: DSY1050, 48 h; procedure, shortened: as §1
[17] = system: Candida albicans; assay: Antimicrobial activity against Cdr1, Cdr2 and Mdr1 deficient Candida albicans DSY1050 at planktonic cell density of 10^8 cells/ml after 48 hrs by XTT assay; conditions: DSY1050, 48 h; procedure, shortened: as §1
[18] = system: Candida albicans; assay: Antimicrobial activity against Cdr1, Cdr2 and Mdr1 deficient Candida albicans DSY1050 dissociated biofilms at cell density of 10^3 cells/ml after 48 hrs by XTT assay; conditions: DSY1050, 48 h; procedure, shortened: as §2
[19] = system: Candida albicans; assay: Antimicrobial activity against Cdr1, Cdr2 and Mdr1 deficient Candida albicans DSY1050 dissociated biofilms at cell density of 10^8 cells/ml after 48 hrs by XTT assay; conditions: DSY1050, 48 h; procedure, shortened: as §2
[20] = system: Candida albicans; assay: Antimicrobial activity against Cdr1, Cdr2 and Mdr1 deficient Candida albicans DSY1050 intact biofilms after 48 hrs by XTT assay; conditions: DSY1050, 48 h; procedure, shortened: as §3
[21] = system: Candida albicans; assay: Antimicrobial activity against Chk1 deficient Candida albicans CHK21 at planktonic cell density of 10^3 cells/ml after 48 hrs by XTT assay; conditions: CHK21, 48 h; procedure, shortened: as §1
[22] = system: Candida albicans; assay: Antimicrobial activity against Candida albicans SC5314 at planktonic cell density of 10^3 cells/ml after 48 hrs by XTT assay; conditions: SC5314, 48 h; procedure, shortened: as §1
[23] = system: Candida albicans; assay: Antimicrobial activity against Candida albicans SC5314 dissociated biofilms at cell density of 10^3 cells/ml after 48 hrs by XTT assay; conditions: SC5314, 48 h; procedure, shortened: as §2
[24] = system: Candida albicans; assay: Antimicrobial activity against Candida albicans SC5314 at planktonic cell density of 10^8 cells/ml after 48 hrs by XTT assay; conditions: SC5314, 48 h; procedure, shortened: as §1
[25] = system: Candida albicans; assay: Antimicrobial activity against Candida albicans SC5314 dissociated biofilms at cell density of 10^8 cells/ml after 48 hrs by XTT assay; conditions: SC5314, 48 h; procedure, shortened: as §2
[26] = system: Candida albicans; assay: Antimicrobial activity against Candida albicans SC5314 intact biofilms after 48 hrs by XTT assay; conditions: SC5314, 48 h; procedure, shortened: as §3
[27] = system: Candida albicans; assay: Antimicrobial activity against Candida albicans GDH2346 at planktonic cell density of 10^3 cells/ml after 48 hrs by XTT assay; conditions: GDH2346, 48 h; procedure, shortened: as §1
[28] = system: Candida albicans; assay: Antimicrobial activity against Candida albicans GDH2346 at planktonic cell density of 10^8 cells/ml after 48 hrs by XTT assay; conditions: GDH2346, 48 h; procedure, shortened: as §1
[29] = system: Candida albicans; assay: Antimicrobial activity against Candida albicans GDH2346 dissociated biofilms at cell density of 10^3 cells/ml after 48 hrs by XTT assay; conditions: GDH2346, 48 h; procedure, shortened: as §2
[30] = system: Candida albicans; assay: Antimicrobial activity against Candida albicans GDH2346 dissociated biofilms at cell density of 10^8 cells/ml after 48 hrs by XTT assay; conditions: GDH2346, 48 h; procedure, shortened: as §2

Measured: MIC80

CC(=O)N1CCN(c2ccc(OC[C@H]3CO[C@](Cn4ccnc4)(c4ccc(Cl)cc4Cl)O3)cc2)CC1 [KETOCONAZOLE]
> 256 µg/mL: [12] | [17]
0.5 µg/mL: [23]
0.25 µg/mL: [16] | [27]
4 µg/mL: [6] | [8]
0.125 µg/mL: [2] | [18] | [21] | [22] | [29]
64 µg/mL: [11] | [13]
> 64 µg/mL: [1] | [3] | [4] | [19] | [20] | [30]
> 512 µg/mL: all other assays above
